In ChEMBL document CHEMBL4513216, “Probing the Open Global Health Chemical Diversity Library for Multistage-Active Starting Points for Next-Generation Antimalarials” (ACS Infect Dis, 2020):

Experiment: Toxicity liver stage against HepG2, at 10uM
Format: cell-based
Design: test concentration 10 uM, cell line HepG2-A16-CD81EGFP
Settings: human, HepG2-A16-CD81EGFP cells; read-out: INHIBITION
Method in brief: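 Uninfected HepG2-A16-CD81EGFP cells, 3 × 10^3 per well, 1536-well, plated on prespotted compound at 10 μM final, parasite-free screening media added to match infected plates; puromycin 10 μM positive, DMSO 0.5% negative; run in parallel with 48 h PbLuc assay at 37 °C, 5% CO2; viability by CellTiter-Glo luminescence, normalized to controls.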

Structure (SMILES) | cytotoxicity at 10 µM [%]
Cc1cccc(NC(=O)CNC(=O)Cn2ncc(Cl)c(Cl)c2=O)c1C | 12.7
CCCNC(=O)CNC(=O)CCc1ccccc1Br | 12.3
O=C(Cn1ccc2c(Cl)cccc21)Nc1nc[nH]n1 | -1.88
CC(C)Cn1c2c(ccc1=O)CC(N)CC2 (centres undefined) | 8.03
O=C(c1ccc(F)c(F)c1)N1C[C@H]2CNC[C@H]2C1 | 5.82
Cc1nc(N2CCOCC2)nc2c1CN(C(=O)C(C)C)CC2 | 0.552
CN(Cc1cccs1)C1CCC[C@@H]2CN(C(=O)c3cccn3C)C[C@H]12 (some centres undefined) | 22.6
O=C(NCC1CC[C@@]2(CNCCOC2)O1)c1cnccn1 (some centres undefined) | 9.44
CCN1CC2(CC1=O)CN(C(=O)c1ccco1)CCN(C(=O)N(C)C)C2 (centres undefined) | -8.37
CC1CCN(C(=O)C(C)n2cc(Br)cn2)CC1 (centres undefined) | 11.3
COc1cccc(-c2cc(C(=O)N3N=C(C)CC3(O)C(F)F)[nH]n2)c1 (centres undefined) | 8.46
CCN(Cc1nonc1C)C(=O)c1ccc(Br)o1 | 0.621
Cc1nn(C)c(C)c1CN(C)CC1(O)CCCN(C)C1 (centres undefined) | 6.5
O=C(NCC1CC1)c1nnc2ccc(Cl)cc2n1 | 0.318
O=C(CCN1CCOCC1)NC(Cc1ccsc1)c1nccs1 (centres undefined) | 3.35
Cc1cc(N2CCCC(c3nccnc3N(C)C)C2)ncn1 (centres undefined) | -1.77
Cc1csc2c(C3CCCN(C(=O)CCn4cncn4)C3)nc(C)n12 (centres undefined) | 7.96
Cc1nc(NCCO)cc(C(C)Cn2nc(C)c(C)c2C)n1 (centres undefined) | 4.41
c1cc(-c2cnc(NC3CC3)nc2[C@@H]2CCCO2)ccn1 | 8.72
Cc1cnc(-c2nc(O)c3c(n2)CN(C(=O)CC2CCCC2)CC3)cn1 | -1.37
Cc1ccc(CNCCN2CCOCC2)o1 | -2.62
Cc1noc(C)c1-c1cccc(C2CCNCC2)n1 | 2.98
CC1CCC(NCCNC(=O)c2cccs2)CC1 (centres undefined) | -11.8

Structure (SMILES) | cytotoxicity at 10 µM [%]
Cc1ccc(-c2nnc(SCC(=O)O)n2-c2ccccc2)cc1 | -4.9
COc1cccc(CNC(=O)c2ccccc2-n2cc(CN)cn2)c1 | -21
O=C(c1cnco1)N1C[C@@H](O)[C@H](Oc2cccc(F)c2)C1 | -17.5
Cc1ncsc1C(=O)N1CCCC(c2cc(C(F)F)n3ncnc3n2)C1 (centres undefined) | 4.05
O=C(NC1CC1)c1cc(C(F)(F)F)cc(C(=O)NC2CC2)n1 | 9.97
Cc1noc(CN2CCN(c3cncc(Cl)n3)CC2)n1 | 2.74
CC(C#N)CN(C)C(=O)CCNC(=O)OC(C)(C)C (centres undefined) | 4.94
O=C1CCN(C(=O)CCc2ccc(Cl)cc2Cl)CCN1 | 1.88
COc1ccccc1CN(C)C(=O)C[S+]([O-])Cc1cc(C)on1 (centres undefined) | 0.788
CCc1ccc(C(C)NCc2nccn2Cc2ccccc2)o1 (centres undefined) | -1.2
COCCC(=O)N(CCC#N)c1ccc2c(c1)OCCO2 | -1.23
Cc1cc(CNc2ccc(C(=O)N3CCc4ccccc43)cn2)on1 | -0.0529
Cc1nc(COc2ccc(OC(C)C(N)=O)cc2)oc1C (centres undefined) | -1.65
Cc1cc(C(=O)NC2CCN(c3ncccc3C#N)CC2)no1 | -7.25
Cc1ccc(C)c(S(=O)(=O)CCN2CCCC2Cn2cccn2)c1 (centres undefined) | -8.78
Cc1oc(-c2ccsc2)nc1CC(=O)NCCCS(C)(=O)=O | -11.2
Cc1ccc(C(=O)N2CCN(CCCSCC#N)CC2)cc1F | -145
O=C(Nc1cccn(CC(F)(F)F)c1=O)c1ccncc1F | 0.315
CC(C)OCCS(=O)(=O)N1CCCC1c1cccc(N(C)C)c1 (centres undefined) | -1.22
COCCOCCNC(=O)N1CCc2c(F)ccc(F)c2C1 | -2.23
Cc1cc(C)c2c(c1)C(NC(=O)CSCC(N)=O)CCO2 (centres undefined) | -6.94
CCC(NC(=O)CS(=O)(=O)C1CCCC1)c1cc(F)ccc1F (centres undefined) | 0.217
CCc1nc(CC(=O)N2CCC(C(=O)N3CCCCC3)CC2)cs1 | 4.92

Structure (SMILES) | cytotoxicity at 10 µM [%]
Cc1cnc(CNc2ccc(C(=O)NCc3ccco3)cc2C)o1 | -4.51
O=C(NCC1(Sc2ccccc2)CC1)c1cc[nH]n1 | -5.96
O=C(NCC(CO)Cc1ccc(Cl)cc1)c1ccncc1Cl (centres undefined) | 5.21
CCOC1CCCN(C(=O)Nc2cnn(CC(F)F)c2)C1 (centres undefined) | -1.84
COCC1CCCN(C(=O)c2ccc(NC(=O)CC(C)C)c(C)c2)C1 (centres undefined) | -5.76
CCC(C)C(=O)NCCc1nc(C(F)(F)F)cs1 (centres undefined) | 2.08
CCC(=O)NCc1cc(Br)ccc1OC(F)F | 17.2
Cc1cc(C(=O)NC2CCCN(c3ccccc3)C2=O)on1 (centres undefined) | 24.7
O=C(NCc1ccoc1)Nc1ccc(CN2CCOC2=O)cc1 | 14.1
COc1cc(NC(=O)c2cc(C)sc2C)c(C(=O)N(C)C)cc1OC | -10.6
COCCN(C)C(=O)c1ccc(OC)cc1O | -3.19
CCCNC(=O)c1cc2c(s1)CCN2c1ncccn1 | -105
CNC(=O)[C@H]1C[C@@H]2CN(C(=O)c3ccc(C)nc3)C[C@@H]2N1C | -107
Cc1ccc(=O)n(CC(=O)N(C)Cc2csc(-c3cccs3)n2)n1 | 6.23
Cc1cnc(C)c(N2CCN(CC3CCCO3)CC2)n1 (centres undefined) | 5.82
CC(C)c1cc(CN(C)C(=O)CN2CCNC2=O)no1 | -6.1
CC(=O)N[C@@H]1CN(Cc2ccccc2-n2nc(C)cc2C)C[C@H]1C(C)C | 4.01
Cc1cccc(CN2CCC(Cc3ccccc3F)CC2)n1 | 1.88
COc1ccc(C(=O)N2C[C@@H](C(=O)O)[C@H](c3ccccc3)C2)c(O)c1 | -2.14
COCCCC1CCCN(Cc2c(C)ccc3ncccc23)C1 (centres undefined) | -136
CCCc1ccc(CN2CCN(C(=O)C(C)C)[C@@H]3CS(=O)(=O)C[C@@H]32)o1 | 5.39
O=C1NCCN(C(=O)CCN2CCCO2)C1c1cccc(F)c1 (centres undefined) | 5.47
CCc1nccc(CN2CCCC(CNC(=O)c3occc3C)C2)n1 (centres undefined) | 2.28

Structure (SMILES) | cytotoxicity at 10 µM [%]
NC(=O)c1cc2c(nc1N1C[C@H]3OC(=O)N(C4CCCC4)[C@H]3C1)CCC2 | 2.24
Cc1ccc2c(C)c(C(=O)NCCc3csc(N)n3)oc2c1 | -8.79
CCN(Cc1ccncc1)Cc1cn(-c2ccccc2)nn1 | -49.8
CCn1ccnc1CN1CCC(Oc2cccc(F)c2)(C(=O)O)CC1 | 3.67
COCc1cn(C2CCN(Cc3ccc(Cl)s3)CC2)nn1 | 5.43
CCC1(CO)CCCN(c2ncccc2C#N)C1 (centres undefined) | -9.06
CCc1cc(NC2CCN(S(C)(=O)=O)CC2)n2nc(C)c(C)c2n1 | -12.2
Cc1cc(=O)[nH]c(NCCNC(=O)C(c2ccc(F)cc2)N(C)C)n1 (centres undefined) | -29.5
CCc1cnc(N)nc1NCCN1CCCCC1 | -17.8
CN(C)S(=O)(=O)N1CCN(c2ccnc(N3CCCC3)n2)CC1 | -13.3
CCc1ocnc1C(=O)N1CCCC1c1noc(C)n1 (centres undefined) | -8.77
COc1ncccc1CNC(=O)c1c(C)oc(C)c1C | -14.5
C=C(C)CN1CCC(C(=O)c2cc(F)ccc2F)CC1 | -14.1
Cc1cc(C)c(CNC(=O)NCc2ccc(F)c(C)c2)c(=O)[nH]1 | -12.8
CCc1nc2n(n1)CC(NCC(=O)Nc1cc(C)nn1C)CC2 (centres undefined) | -10.7
Cc1nn(C)c(N2CCOCC2)c1CNC1COc2ccccc2C1 (centres undefined) | -17.9
Cc1cccc2nc(CN3CCCC3Cn3cncn3)cn12 (centres undefined) | -6.97
Cc1noc(C)c1C(=O)NCc1ccc(N2CCOCC2)nc1 | -7.91
COc1ccc(C(=O)N2CCCS2(=O)=O)cc1OC | -17.6
CSc1ccccc1C(=O)NCCCN1CCc2ccccc2C1 | -15.6
CCCN1CCC(CNC(=O)C2(c3cccc(C)c3)CC2)C1 (centres undefined) | -13.4
Cc1nccn1C1CCCN(C(=O)CCNc2ncccn2)C1 (centres undefined) | -13.7
COCc1nc(C(=O)N2CCCC2c2noc(C)n2)cs1 (centres undefined) | -12

Structure (SMILES) | cytotoxicity at 10 µM [%]
CC(C)(CNC(=O)NCCOc1cccc(F)c1)C(N)=O | -8.93
Cc1noc(C(C)C)c1C(=O)NCC(c1cccc(F)c1)N(C)C (centres undefined) | -7.46
Cc1nnc2n1CCN(CCOc1ccccc1)C2 | 2.24
Cc1ccc(N2CCCC(NCc3ccsc3)C2)nn1 (centres undefined) | -7.42
Cc1cnn(CC2CCCCN2C(=O)c2ccc3[nH]nnc3c2)c1 (centres undefined) | 4.19
O=C(NCC1CCC2(CCNCC2)CO1)c1ccno1 (centres undefined) | 12.5
Cc1nc(Nc2nccs2)cc(C2CCCN2)n1 (centres undefined) | 63
c1nc(CCC2CCCN2)cc(N2CCCCCC2)n1 (centres undefined) | -20.6
CCOCC1CN(C(=O)c2ccnnc2)Cc2cnn(CC)c21 (centres undefined) | -77.8
CNC(=O)c1cc(C2CCCNC2)n[nH]1 (centres undefined) | 9.03
CO[C@@H]1CC[C@H]2[C@H]1OCCN2CCOCc1ccccc1 | -114
CN1CCN(C)C2(CCN(Cc3ccsc3)CC2)C1=O | 0.0221
Cc1cc(C)nc(C2CCCNC2)n1 (centres undefined) | 9.85
Cc1ccc(CN2CCCC3(CCCC(=O)N3C)C2)s1 (centres undefined) | -110
C1CCN(CCOC2CCNC2)CC1 (centres undefined) | 6.32
Cc1cccc(S(=O)(=O)N2CC[C@H]3[C@H]2CCN3c2ncccn2)c1 | 0.995
O=C(O)[C@]12CCCN(C3CCOC3)C[C@H]1CN(c1nncs1)C2 (some centres undefined) | -106
O=C(NCc1cccnc1)N1CCc2ncnc(NC3CC3)c2CC1 | -107
CC(C)CN1CCC2(C1)CN(c1ncccn1)C2 | 4.73
O=C([C@H]1C[C@@H]2[C@@H](C1)OCCN2CC1CC1)N1CCCC1 | -2.2
CCN1CC2(CC1=O)CN(Cc1ccco1)CCN(C(=O)N(C)C)C2 (centres undefined) | -6.05
O=c1occ(CN2CCSCC2)c(O)c1CN1CCCC1 | -7.03
